PLAP act = activators of human placental alkaline phosphatase; P05187; purified PLAP enzyme, luminescent substrate read-out; active compounds read high; 1.2% of 96,000 active; activation fold at 20 µM; in the data active means activation fold above about 2
Ecoli WT expand = blocks growth of wild type E. coli BW25113 | OD600 absorbance | growth inhibition, % at 100 µM | 0.15% of 98,000 active;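 active means growth inhibition above about 50% at one test dose, limit read from the data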;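 further: growth measured after 20 h incubation at 37 °C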
tolC growth inh = blocks growth of E. coli BW25113 tolC mutant | OD615 | growth inhibition, % at 10 µM (by protocol) | 2.2% of 65,000 active | AID 573;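 active means growth inhibition at or above a cutoff equal to the mean over every tested compound plus 3 SD, cut at about 60% in these data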;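 further: growth measured after 20 h incubation at 37 °C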
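test system = E. coli BW25113 ΔtolC::kan bacteria | medium = LB with kanamycin 50 µg/mL | signal = OD at 615 nm | schedule = 37 °C, 20 h exposure | evaluation = % inhibition of E. coli growth | compound dosing = one dose of 10 µM final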
HePTP inh = inhibitors of human HePTP phosphatase; P35236; recombinant HePTP phosphatase activity, OD absorbance; inhibition, % at 20 µM; 0.64% of 110,000 active; AID 521; in the data active means inhibition above about 50%;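 further: plate controls were vehicle for no effect and reference inhibitor for full effect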
Target sequence (P35236 whole entry, looked up): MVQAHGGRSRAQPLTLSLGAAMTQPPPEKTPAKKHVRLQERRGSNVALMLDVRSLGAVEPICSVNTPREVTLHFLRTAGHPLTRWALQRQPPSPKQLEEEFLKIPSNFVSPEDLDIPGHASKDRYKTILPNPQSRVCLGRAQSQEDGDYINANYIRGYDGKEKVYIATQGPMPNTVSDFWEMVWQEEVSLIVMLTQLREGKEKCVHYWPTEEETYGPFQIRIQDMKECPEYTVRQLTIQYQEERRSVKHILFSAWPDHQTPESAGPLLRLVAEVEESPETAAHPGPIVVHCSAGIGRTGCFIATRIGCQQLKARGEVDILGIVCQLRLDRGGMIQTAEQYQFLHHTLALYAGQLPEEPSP
PostGolgi ctrl = yeast control strain growth, post-Golgi counter-screen. efflux-deficient yeast background strain, growth absorbance A615, 16 h. inhibition, % at 10 µM. 5% of 98,000 active. AID 738
PostGolgi yeast = growth inhibition of a yeast mutant, post-Golgi transport screen. post-Golgi transport phenotypic cell assay. inhibition, % at 10 µM. 0.9% of 98,000 active;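 further: yeast cells grown in 1536-well plates; yeast grown about 18 h at 30C before absorbance read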
* marks the source's active call; other numbers are inactive results; · = no result given. In the library only some 5.4% were active in any assay of this set; here they are far more common. Unless noted, no stated cut-off is given here; in the data, active means inhibition above about 30%; inactive means the rest.

SMILES	PLAP act	Ecoli WT expand	tolC growth inh	HePTP inh	PostGolgi ctrl	PostGolgi yeast
c1ccc(-c2oc3ncnc(NCCCN4CCOCC4)c3c2-c2ccccc2)cc1	1.7	11	29	12	67*	15
OC(CNCC1CCCO1)Cn1c2ccccc2c2ccccc21 (stereo unspecified)	1.2	-7	12	2	0	-4
CCOc1c2c(nc3ccc(Cl)cc13)CCC2	0.9	-6	15	-3	36*	0
CCOC(=O)NC(Nc1ccc(S(N)(=O)=O)cc1)(C(=O)OCC)C(F)(F)F (stereo unspecified)	1	1	-6	6	0	32*
O=C(COc1ccc(Cl)cc1Cl)NNC(=S)Nc1ccc(F)cc1	1.1	5	·	·	38*	4
O=C(N/N=C/c1ccc(C(=O)O)cc1)C(=O)NC1CCCCC1	·	·	·	-3	·	·
O=C(Nc1ccccc1Cl)c1ccccc1C(F)(F)F	·	·	·	104*	·	·
Cc1cc2n(n1)C(c1ccc3c(c1)OCO3)Nc1c(C)cccc1-2 (stereo unspecified)	1.4	0	71*	2	17	-1
Cc1onc(-c2ccccc2)c1C(=O)Nc1nc(-c2ccccc2)cs1	1.6	0	·	·	34*	-5
CCC(C)C(=O)Nc1ncc2c(n1)CC(c1cccs1)CC2=O (stereo unspecified)	0.8	-3	·	·	6	7
O=[N+]([O-])c1ccc(/C=N/Nc2nc(N3CCCCC3)nc(N3CCCCC3)n2)o1	1.4	-1	·	·	49*	12
Cc1cc2c(C)nc(Cc3ccccc3)nc2o1	1.3	-1	-2	5	6	0
Cc1occc1C(=O)NNC(=S)Nc1ccccc1	1.9	2	·	·	1	-6
Cc1occc1C(=O)NNC(=O)Nc1ccc(Cl)c(Cl)c1	·	·	·	-7	·	·
CC(=O)c1cccc(NC(=O)c2ccco2)c1	0.9	7	-11	2	7	-1
Cc1onc(-c2ccccc2Cl)c1C(=O)N1CCN(c2ccccc2)CC1	1.4	5	11	2	39*	0
CCOC(=O)c1ccc(NC(=O)CC2OCCN(CC)C2=O)cc1 (stereo unspecified)	1.3	-2	-5	9	35*	-4
Cc1csc(Sc2nc3c(c(=O)[nH]c(=O)n3C)n2CCCc2ccccc2)n1	0.9	-14	0	-2	45*	-1
COc1cnn(-c2ccccc2)c(=O)c1SCc1ccc(Cl)cc1Cl	0.9	-14	·	·	36*	-5
CCOc1ccc(C(=O)Nc2ccc(OC(F)(F)F)cc2)cc1	·	·	·	103*	·	·
CCOc1ccccc1NC(=O)CCC(=O)Nc1ccccc1OCC	1.1	-5	·	·	8	-5
COC(=O)CCC(=O)NNc1ccc([N+](=O)[O-])cc1	·	·	·	60*	·	·
CCOC(=O)c1ccc(NC(=O)CC(=O)Nc2ccc(C(=O)OCC)cc2)cc1	·	·	·	0	·	·
c1ccc(-n2nnnc2Oc2ccc(-c3nnco3)cc2)cc1	·	-5	2	10	42*	0
O=C(c1ccc(F)cc1F)n1nnc2ccccc21	·	·	·	-4	·	·
SMILES	PLAP act	Ecoli WT expand	tolC growth inh	HePTP inh	PostGolgi ctrl	PostGolgi yeast
Cn1nc(-c2ccccc2)c(C(=O)Nc2ccc(Cl)cc2)c1Cl	0.9	-3	·	·	39*	10
COc1cccc(-c2cc(C(=O)N3CCN(Cc4ccccc4)CC3)no2)c1	1.1	-8	0	12	16	6
CCC(CO)NC(=O)c1ccc(-c2nn(C)c(=O)c3ccccc23)cc1 (stereo unspecified)	1.1	0	·	·	25	3
O=C1c2ccccc2C(Nc2cccc(C(F)(F)F)c2)N1Cc1ccco1 (stereo unspecified)	1	-5	93*	-1	32*	-1
Cc1sc(NC(=O)c2ccco2)c(CN2CCN(c3ccccn3)CC2)c1C	1.2	-6	63*	9	30	-5
Cc1cc(C)c2nc(Cl)c(CN(Cc3ccco3)C(=O)Nc3ccccc3C)cc2c1	1.3	-22	·	·	34*	7
O=S(=O)(NCC1CCCO1)c1ccc2c(c1)OCCO2 (stereo unspecified)	0.9	13	-3	3	-3	2
Cc1nc(SCC(=O)c2c[nH]c3ccccc23)n[nH]1	0.9	10	-5	9	32*	-4
CC(C)CCNC(=O)CSc1nc2ccsc2c(=O)n1NC(=O)c1ccccc1	1.1	-2	·	·	15	-1
O=C(Nc1cccc(Cl)c1)Nc1nnc(Cc2ccc(Cl)cc2)s1	·	·	·	-1	·	·
O=S(=O)(Nc1ccc2c(c1)oc1ccccc12)N1CCCC1	1	-6	4	8	47*	-13
O=C(OCC(=O)N1CCN(C(=O)c2ccco2)CC1)c1cc(-c2ccc(F)cc2)nc2ccccc12	1.5	-6	11	-5	73*	47*
CN(C)c1ccc(C(=O)c2ccccc2)cc1	0.8	5	·	·	-5	-1
CCn1c(CSc2nnc(-c3ccoc3C)n2C)nc2cc(S(=O)(=O)N(C)C)ccc21	·	-1	-4	13	38*	-5
O=C(O)c1cc(-c2cccs2)nc2ccccc12	·	·	·	92*	·	·
O=CN1Cc2ccccc2-c2ccccc2C1	·	·	·	3	·	·
COC(=O)C1=C(CSc2nc3ccccc3o2)NC(=O)NC1c1cc(C)ccc1C (stereo unspecified)	1.1	10	86*	5	49*	-1
COC(=O)CSc1ncnc2c1sc1nc(-c3ccco3)c3c(c12)CC(C)(C)OC3	1.5	2	5	5	25	-4
CC(/C=N/NC(=O)c1cccc([N+](=O)[O-])c1)=C\c1ccccc1	1.1	-1	·	·	-4	2
c1ccc(-c2nc(N3CCOCC3)nc3ccccc23)cc1	·	·	·	-17	·	·
Cc1ccc(S(=O)(=O)N(C)CCCC(=O)Nc2ccccc2C)cc1	·	·	·	-8	·	·
CCOc1ccc2c(=O)c(-c3ccccc3OC)coc2c1	·	·	·	6	·	·
CC(=O)c1c(C(C)=O)c(C)n(-c2nc(-c3ccc(Br)cc3)c(C)s2)c1C	0.9	-8	·	·	56*	-9
O=C(O)c1cc(C(=O)O)cc(N2C(=O)c3ccc(Oc4cccc([N+](=O)[O-])c4)cc3C2=O)c1	·	·	·	12	·	·
c1ccc2c(c1)[nH]c1c(N3CCOCC3)ncnc12	0.8	6	0	1	7	10
CCSc1ncnc2c1sc1nc(-c3ccco3)c3c(c12)CC(C)(C)OC3	1.1	3	·	·	32*	14
COc1ccc(C(=O)Nc2nnc(-c3ccccc3)o2)cc1OC	2.1*	-6	36	14	17	0
COC(=O)c1ccccc1Nc1ccccc1	1.1	5	-25	1	2	-3

Screens as filed in PubChem BioAssay.
